SMILES strings stand for the structures. The source made the active and inactive calls.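 Rule for the calls: active = mean IC50 at or below 20 µM; inactive = the rest.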

The test has as its system 697 B-cell NF-kB luciferase, PMA/ionomycin, 16 h. In words: stimulated NF-kB reporter signal decrease, 697 cells – cell-based, luminescence, B-cell NF-kB inhibitor project, SAR follow-up (AID 504485). In outline:
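Technique: luciferase luminescence with SteadyGlo reagent. Test system: human 697 B-cell line with NF-kB-driven luciferase reporter. Input: 15000 cells per well. Doses: dose series. Control set: DMSO and no-agonist wells. Timing: 1 h pretreatment, 16 h stimulation, 37 °C. Also added: PMA plus ionomycin stimulation of NF-kB.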
Take `Cc1oc(-c2ccc(C(F)(F)F)cc2)nc1CSCC(=O)O`: the IC50 is 0.97 µM.

With `CCC(C)NC(=O)CCc1nc(-c2ccc(C(C)C)cc2)no1` (stereo not drawn), the IC50 is 7.96 µM.

As for `CCOc1ccc(-c2nc(CSCC(=O)NCC3CC3)c(C)o2)cc1`, the IC50 is 1.32 µM.

As to `CCOc1ccccc1-c1nc(CSCC(=O)O)c(C)o1`, the IC50 is > 79 µM (inactive).

Consider `CCCCOc1ccc(-c2nc(CSCC(=O)O)c(C)o2)cc1`, for which the IC50 was 0.18 µM.

As to `CCNC(=O)CCc1nc(-c2cccc(OC)c2)no1`, the IC50 was > 79 µM (inactive).

As for `COc1cccc(-c2cc(=O)c3cc(NC(=O)c4ccc(N(C)C)cc4)ccc3[nH]2)c1`, the IC50 was > 79 µM (inactive).

Consider `Cc1ccc(-c2nc(CSCC(=O)NCc3ccco3)c(C)o2)cc1`, for which the IC50 was > 79 µM (inactive).

With `CCOc1ccc(-c2nc(CSCC(=O)O)c(C)o2)cc1`, the IC50 is < 0.15 µM.

Consider `CCCCc1ccc(-c2noc(CCC(=O)NC(C)CC)n2)cc1` (stereo not drawn), for which the IC50 was 0.67 µM.

With `COc1ccc(C(=O)Nc2ccc3[nH]c(-c4cccc(OC)c4)cc(=O)c3c2)cc1`, the IC50 was > 79 µM (inactive).

As to `Cc1oc(-c2ccccc2)nc1CSCC(=O)NCc1ccco1`, the IC50 is > 79 µM (inactive).

Take `O=C(CCc1nc(-c2ccccc2)no1)NC1CC1`: the IC50 is > 79 µM (inactive).

Regarding `CCCCc1ccc(-c2noc(CCC(=O)NC3CC3)n2)cc1`, the IC50 was 0.21 µM.

For `CCN(CC)C(=O)CCc1nc(-c2ccc(C(C)(C)C)cc2)no1`, the IC50 was 58.4 µM (inactive).

For the compound `Cc1oc(-c2ccc(OC(F)(F)F)cc2)nc1CSCC(=O)NC1CC1`, the IC50 is 2.23 µM.

`CC(C)(C)c1ccc(-c2noc(CCC(=O)O)n2)cc1`: the IC50 is 0.19 µM.

`CCNC(=O)CCc1nc(-c2ccc(OCC)cc2)no1`: the IC50 is > 79 µM (inactive).

`C#CCNC(=O)CSCc1nc(-c2ccc(OCC)cc2)oc1C`: the concentration for half-maximal inhibition (IC50) was < 0.15 µM.

`CC(C)c1ccc(-c2noc(CCC(=O)NC(C)(C)C)n2)cc1`: the IC50 was 26.9 µM (inactive).

For `Cc1ccc(-c2nc(CSCC(=O)NC3CC3)c(C)o2)cc1`, the IC50 is 16.2 µM.

Consider `CCC(C)NC(=O)CCc1nc(-c2ccccc2)no1` (stereo not drawn), for which the IC50 was > 79 µM (inactive).

Consider `CN(C)C(=O)CCc1nc(-c2ccc(C(C)(C)C)cc2)no1`, for which the IC50 was 41.5 µM (inactive).

Take `CCOc1ccc(-c2nc(CSCC(=O)NC3CC3)c(-c3ccccc3)o2)cc1`: the IC50 was > 79 µM (inactive).

Regarding `CNC(=O)CCc1nc(-c2ccc(C(C)(C)C)cc2)no1`, the IC50 was < 0.16 µM.

For `CCNC(=O)CCc1nc(-c2ccc(CC)cc2)no1`, the IC50 was > 79 µM (inactive).

In the case of `CCCCOc1ccc(-c2nc(CSCC(=O)NC3CC3)c(C)o2)cc1`, the IC50 is 0.24 µM.

Turning to `CCOc1ccc(-c2nc(CSCC(N)=O)c(C)o2)cc1`, the IC50 was < 0.15 µM.

`CCNC(=O)CCc1nc(-c2ccccc2Cl)no1`: the IC50 is > 79 µM (inactive).

With `COC(=O)CCc1nc(-c2ccc(C(C)(C)C)cc2)no1`, the IC50 was < 0.16 µM.

In the case of `CNC(=O)CCc1nc(-c2ccccc2)no1`, the IC50 is > 79 µM (inactive).

Turning to `CCOc1ccc(-c2nc(CSCC(=O)NC3CC3)c(C)o2)cc1`, the IC50 is 0.19 µM.

In the case of `CCc1ccc(-c2noc(CCC(=O)NC)n2)cc1`, the IC50 is > 79 µM (inactive).

On to `CC(C)c1ccc(-c2noc(CCC(=O)NC3CC3)n2)cc1`, for which the IC50 is 0.26 µM.

`CCc1ccc(-c2nc(CSCC(=O)NC3CC3)c(C)o2)cc1`: the IC50 was 0.48 µM.

Turning to `COc1ccc(-c2nc(CSCC(=O)NC3CC3)c(C)o2)cc1`, the IC50 is 29.2 µM (inactive).

As to `CCCCc1ccc(-c2noc(CCC(=O)NC)n2)cc1`, the IC50 was 0.2 µM.

As for `CCC(C)NC(=O)CCc1nc(-c2ccc(C(C)(C)C)cc2)no1` (stereo not drawn), the IC50 is 0.49 µM.

In the case of `CCOc1cccc(-c2nc(CSCC(=O)NC3CC3)c(C)o2)c1`, the IC50 was > 79 µM (inactive).

Regarding `CC(C)(C)c1ccc(-c2noc(CCC(=O)NC3CC3)n2)cc1`, the IC50 was 0.06 µM.

Regarding `CC(C)Nc1ccc(C(CC(=O)O)NC(=O)c2ccccc2)cc1[N+](=O)[O-]` (stereo not drawn), the IC50 is > 79 µM (inactive).

For `CCOc1ccc(-c2nc(CSCC(=O)NC3CCC3)c(C)o2)cc1`, the IC50 was 3.23 µM.

For the compound `CCCCOc1ccc(-c2nc(CSCC(=O)NCc3ccco3)c(C)o2)cc1`, the IC50 was 0.26 µM.

Consider `CCOc1ccc(-c2nc(CSCC(=O)N3CCOCC3)c(C)o2)cc1`, for which the IC50 was > 79 µM (inactive).

As to `CCc1ccc(-c2noc(CCC(=O)NC(C)CC)n2)cc1` (stereo not drawn), the IC50 is > 79 µM (inactive).

Regarding `CCOc1ccc(-c2nc(CSCC(=O)NC)c(C)o2)cc1`, the IC50 is 0.33 µM.

With `CCNC(=O)CCc1nc(-c2ccc(C(C)(C)C)cc2)no1`, the IC50 was 0.03 µM.

For the compound `Cc1oc(-c2ccc(OC(F)(F)F)cc2)nc1CSCC(=O)O`, the IC50 was 0.24 µM.

As for `CCc1ccc(-c2nc(CSCC(=O)NCc3ccco3)c(C)o2)cc1`, the IC50 is 49.4 µM (inactive).

On to `CCNC(=O)CCc1nc(-c2c(Cl)cccc2Cl)no1`, for which the IC50 is > 79 µM (inactive).

As to `CCCOc1ccc(-c2nc(CSCC(=O)O)c(C)o2)cc1`, the half-maximal inhibitory concentration (IC50) is < 0.15 µM.

As for `CCOC(=O)CC(NC(=O)c1ccc(Br)cc1)c1ccc(F)c([N+](=O)[O-])c1` (stereo not drawn), the IC50 was 36.8 µM (inactive).

For the compound `CCNC(=O)CCc1nc(-c2ccc(C(C)C)cc2)no1`, the half-maximal inhibitory concentration (IC50) is 0.32 µM.

`Cc1oc(-c2ccc(C(F)(F)F)cc2)nc1CSCC(=O)NC1CC1`: the IC50 is 15.7 µM.

Turning to `CC(C)(C)c1ccc(-c2noc(CCC(N)=O)n2)cc1`, the IC50 was < 0.16 µM.

`CCNC(=O)CCc1nc(-c2cccc(F)c2)no1`: the IC50 is > 79 µM (inactive).

Take `CCOc1ccc(-c2nc(CSCC(=O)NC(C)(C)C)c(C)o2)cc1`: the IC50 is 60.5 µM (inactive).

Turning to `COc1cccc(-c2cc(=O)c3cc(NC(=O)c4ccccc4)ccc3[nH]2)c1`, the IC50 was > 79 µM (inactive).

Take `CCOc1ccc(-c2nc(CSCC(=O)NCc3ccco3)c(C)o2)cc1`: the IC50 was 0.21 µM.

For `CCc1ccc(-c2noc(CCC(=O)NC3CC3)n2)cc1`, the IC50 is > 79 µM (inactive).

For `CCOc1ccc(-c2noc(CCC(=O)O)n2)cc1`, the IC50 is 34 µM (inactive).

As for `CNC(=O)CCc1nc(-c2ccc(C(C)C)cc2)no1`, the concentration for half-maximal inhibition (IC50) is 0.21 µM.

Consider `CCc1ccc(-c2nc(CSCC(=O)NC3CC3)c(-c3ccccc3)o2)cc1`, for which the IC50 is > 79 µM (inactive).

In the case of `O=C(O)CCc1nc(-c2ccccc2)no1`, the IC50 was > 79 µM (inactive).

For `CCCOc1ccc(-c2nc(CSCC(=O)NCc3ccco3)c(C)o2)cc1`, the IC50 was 0.17 µM.

Regarding `CCOc1ccccc1-c1nc(CSCC(=O)NC2CC2)c(C)o1`, the IC50 is > 79 µM (inactive).

As for `CCc1ccc(-c2noc(CCC(=O)NC(C)(C)C)n2)cc1`, the IC50 was > 79 µM (inactive).

For `CC(C)(C)NC(=O)CCc1nc(-c2ccccc2)no1`, the IC50 is > 79 µM (inactive).

With `CCOc1ccc(-c2nc(CSCC(=O)N(C)C)c(C)o2)cc1`, the IC50 is > 79 µM (inactive).

For the compound `CCNC(=O)CCc1nc(-c2cccc(C)c2)no1`, the IC50 was > 79 µM (inactive).

With `CC(C)(C)c1ccc(-c2noc(CCC(=O)NC3CCC3)n2)cc1`, the IC50 is 0.41 µM.

Turning to `Cc1oc(-c2ccccc2)nc1CSCC(=O)NC1CC1`, the IC50 is > 79 µM (inactive).

`CCCCc1ccc(-c2noc(CCC(=O)NCC)n2)cc1`: the IC50 was 0.22 µM.

Consider `CCCOc1ccc(-c2nc(CSCC(=O)NC3CC3)c(C)o2)cc1`, for which the IC50 is < 0.15 µM.

With `CCNC(=O)CCc1nc(-c2ccccc2)no1`, the IC50 was > 79 µM (inactive).

For `CCCCc1ccc(-c2noc(CCC(=O)NC(C)(C)C)n2)cc1`, the IC50 was 2.31 µM.

As to `CCNC(=O)CCc1nc(-c2ccccc2C)no1`, the IC50 is > 79 µM (inactive).

`COc1ccc(-c2nc(CSCC(=O)NCc3ccco3)c(C)o2)cc1`: the IC50 was 29.5 µM (inactive).

By IC50 is commonly meant the concentration needed to halve the response being measured.

The values above are taken from PubChem BioAssay AID504485 (Sanford-Burnham Center for Chemical Genomics, 2011).
